# The list is not random: actives were taken first. Their share in the collection is about 4.8%.
# APP 5UTR inh: inhibitors of APP translation via 5'UTR reporter, primary screen, APP 5'UTR luciferase, SH-SY5Y cells; SH-SY5Y APP 5'UTR-luciferase reporter, luminescence; inhibition, % at 2 µM; 190,000 tested, 0.82% active; AID 1285, 2008;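 active = inhibition above a set limit, derived from the sample mean plus 3 SD, cut at about 45% in these data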
# APP 5'UTR act: activators of APP 5'UTR luciferase reporter, primary screen, SH-SY5Y cells. SH-SY5Y APP 5'UTR luciferase reporter, luminescence; zero percent = DMSO vehicle wells. activation, % at 2 µM. 190,000 tested, 1% active. AID 1276, 2008;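 active = activation above a set limit, based on mean plus 3 SD of controls, cut at about 140% in these data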
# STAT1 act: STAT1 signaling activators, primary screen, cell-based, HTS, luciferase reporter | NIH 3T3 STAT1-luciferase reporter, IFN-gamma, luminescence; 100% = IFN-gamma alone, no compound | activation (% of control), % at 5.5 µM | 200,000 tested, 2.6% active;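 active = activation above the screen-wide mean activation plus 3 SD, cut at about 130% in these data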;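 note: raw ratio to IFN-gamma control signal so 100% means no change and 0% no light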
# NF-kB neuron act: activators of NF-kB expression in neurons, primary screen, cell-based, HTS; human neuronal cells, NF-kB reporter expression; stronger effect = higher value; fold change at 12.5 µM; 190,000 tested, 1.6% active; in the data active = fold change above about 3.3
# FLuc inhib CS: firefly luciferase enzyme inhibitors, primary screen, artefact control for luciferase-based inhibitor screens, biochemical, luminescence, ATPLite. Luciferin 4-monooxygenase (Photinus pyralis), P08659. 10 min. inhibition, % at 10 µM. 200,000 tested, 1.5% active. AID 1006, 2008;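 active = inhibition above about 50% when tested at 10 µM, limit read from the data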
# Target sequence (P08659 whole entry, looked up): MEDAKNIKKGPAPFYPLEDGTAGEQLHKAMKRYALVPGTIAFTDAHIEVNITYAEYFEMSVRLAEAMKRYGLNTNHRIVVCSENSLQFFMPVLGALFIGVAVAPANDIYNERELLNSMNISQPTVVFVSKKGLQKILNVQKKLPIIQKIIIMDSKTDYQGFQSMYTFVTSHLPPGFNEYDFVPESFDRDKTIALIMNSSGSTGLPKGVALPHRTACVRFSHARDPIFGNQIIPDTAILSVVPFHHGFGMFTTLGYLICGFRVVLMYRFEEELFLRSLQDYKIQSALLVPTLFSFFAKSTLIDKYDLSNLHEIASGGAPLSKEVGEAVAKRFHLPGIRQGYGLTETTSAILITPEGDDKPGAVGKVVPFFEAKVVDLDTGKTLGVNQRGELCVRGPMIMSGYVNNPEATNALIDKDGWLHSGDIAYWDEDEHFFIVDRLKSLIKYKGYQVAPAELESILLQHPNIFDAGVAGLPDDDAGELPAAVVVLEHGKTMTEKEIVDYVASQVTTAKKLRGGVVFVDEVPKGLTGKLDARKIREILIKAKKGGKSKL
# FLuc stim CS: FLuc activators, initial screening, artefact control for FLuc-dependent activation tests, biochemical, ATPlite luminescence; 200,000 tested, under 10 active; activation factor at 10 µM; AID 1027, 2008; Luciferin 4-monooxygenase (Photinus pyralis), P08659; ATPlite luciferase biochemical, 10 min; 0 = ATP-free wells, 1 = DMSO control;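 active = luciferase activation factor, scaled between plate controls, of at least 2 with compound at 10 µM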
#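 Assay system: Luciferase/luciferin reagent mix; Medium: PBS as buffer for the ATP substrate; Dosing: test compounds dosed from 2 mM stocks in 100% DMSO; Times: 10 min, room temperature; Signal: luminescence from luciferase reaction; Read-out: luciferase activation; Controls: No-ATP low control, compound-free enzyme-plus-ATP high control.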
# STAT1 act conf: STAT1 signaling activators, confirmation, cell-based, HTS, luciferase reporter; shares compounds with STAT1 act; NIH 3T3 STAT1-luciferase reporter, IFN-gamma potentiation, luminescence; 100% = IFN-gamma EC80 alone, no compound; activation (% of control), % at 5.7 µM; 1,200 tested, 97% active;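 active = activation above a set limit carried over from the earlier primary STAT1 screen, cut at about 140% in these data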;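 note: simple ratio to median IFN-gamma plus DMSO wells so 0% means no light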
# NFkB act: NF-kB reporter activators, TNF-alpha stimulated, counter-screen for STAT1 activator project, cell-based, HEK293T, luciferase luminescence | shares compounds with STAT1 act | 100% = TNF-alpha with vehicle only | activation (% of control), % at 5.7 µM | 1,200 tested, 43% active | AID 1306, 2008;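 active = activation above the mean of solvent-only control wells plus 3 SD, set per campaign, cut at about 130% in these data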;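 note: TNF-alpha given at a submaximal dose yielding about 80% of full reporter signal; values are well signal over median control so 100% means no change and 0% no light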
# STAT3 act 2: STAT3 reporter activation by STAT1 hits, confirmation, counter-screen for STAT1 activator project, U3A cells, luciferase, luminescence; shares compounds with STAT1 act; IL-6; cells lack STAT1; 100 = IL-6 alone, no compound effect; activation (% of control), % at 5.7 µM; 1,200 tested, 46% active;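 active = activation above the solvent-only control well mean plus 3 SD, set per plate batch, cut at about 110% in these data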;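 note: 0% = no luminescence and 100% = median IL-6 plus DMSO wells; higher means more STAT3 reporter activation so hits are non-selective activators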
# An asterisk follows results filed as active; / = no result shown.
SMILES,APP 5UTR inh,APP 5'UTR act,STAT1 act,NF-kB neuron act,FLuc inhib CS,FLuc stim CS,STAT1 act conf,NFkB act,STAT3 act 2
COc1ccc(NC(=O)Nc2ccc(OC)cc2)cc1,-10,10,115,1.7,2,1,/,/,/
CCCC(CCC)=NNC(=O)c1ccccc1F,-39,39,116,1.1,2,1,/,/,/
O=S1(=O)C[C@H]2NC(=S)N(c3ccccc3)[C@H]2C1,-5,5,94,1.1,-1,1,/,/,/
O=C(Nc1ccc(C(F)(F)F)cc1)c1ccc2nc[nH]c2c1,-7,7,112,1.8,4,1,/,/,/
Cc1nc2ccc3nc(NC(=O)c4ccco4)sc3c2s1,-125,125,164*,/,/,/,170*,127,109
Cc1c(NC(=O)OCCSc2nc(N(C)C)nc(N(C)C)n2)sc(=S)n1C,11,-11,97,1,-7,1.1,/,/,/
CCC(=O)Nc1ccc(-c2nnc(-c3ccccc3)o2)cc1,-210,210*,163*,1,16,0.8,220*,121,113*
COc1c(C)cccc1C(=O)Nc1ccc(N2CCOCC2)c(Cl)c1,-154,154*,152*,6.1*,25,0.8,199*,131,105
O=C1CC(C(=O)N2CCOCC2)C2(CCCCC2)O1 (stereo not given),-7,7,98,0.97,-7,1.1,/,/,/
Fc1cccc2sc(Nc3nc4c(F)cccc4s3)nc12,-39,39,104,1,1,1,/,/,/
O=[N+]([O-])c1cccc(-c2cn3ccccc3n2)c1,-118,118,153*,5.5*,28,0.7,206*,141*,115*
COc1ccc(C2CC(c3ccc(C)o3)=NN2C(C)=O)cc1 (stereo not given),-12,12,125,2.1,-6,1.1,/,/,/
NC(=O)c1ccccc1-c1nc(-c2ccccc2)no1,-57,57,113,1.8,7,0.9,/,/,/
Nc1cccc(C(=O)OCC(=O)c2ccccc2)c1,-114,114,181*,1.2,69*,0.3,181*,121,117*
Cc1nc(NC(=O)c2cccs2)ccc1Br,-133,133,161*,6.3*,22,0.8,201*,131,123*
NC(=O)C1=C[C@H](C2CCCCC2)C[C@H](OCc2ccc(CO)cc2)O1,-126,126,171*,3.8*,-3,1,163*,142*,164*
O=C(c1cc(-c2ccc(Cl)c(Cl)c2)on1)N1CCCCC1,-37,37,159*,3.2,2,1,188*,137*,114*
Cc1nc2cc(NC(=O)N3c4ccccc4CC3C)ccc2n1C (stereo not given),-202,/,151*,4*,86*,0.1,218*,132,132*
CC(=O)Nc1cccc(-c2csc(Nc3ncccn3)n2)c1,-135,135*,252*,1.7,40,0.6,304*,130,113*
O=C(N/N=C/c1c[nH]c2ccccc12)c1cc(-c2ccccc2)n[nH]1,7,-7,103,0.54,4,1,/,/,/
Cc1cccc(-n2ncc3c(NC4CCCCC4)ncnc32)c1,-180,180*,168*,7.2*,70*,0.3,239*,138*,102
O=C(CCC1CCCCC1)Nc1ccccc1-c1ccccc1,11,-11,98,1.1,-4,1,/,/,/
CC(=O)Nc1ccc(NS(=O)(=O)c2ccc(C)cc2)c([N+](=O)[O-])c1,-10,10,105,0.87,-3,1,/,/,/
Cc1cc(N2CCN(C)CC2)ccc1NC(=O)c1c2c(nc3ccccc13)CCN(Cc1ccccc1)C2,12,-13,166*,1.3,-3,1,118,110,115*
CCOC(=O)c1sc(NC(=O)Nc2ccc(F)cc2)nc1C,-121,121,160*,5.3*,59*,0.4,236*,135*,112*
SMILES,APP 5UTR inh,APP 5'UTR act,STAT1 act,NF-kB neuron act,FLuc inhib CS,FLuc stim CS,STAT1 act conf,NFkB act,STAT3 act 2
Cn1c(N)c(C(=O)COC(=O)CSc2cccc3cccc(Cl)c23)c(=O)n(C)c1=O,-3,3,110,0.95,-10,1.1,/,/,/
Cc1ccc(C(=O)COC(=O)c2ccc(O)cc2)cc1,-149,149*,153*,6.2*,33,0.7,170*,121,122*
Cc1ccc(Nc2nc(-c3ccncc3)cs2)cc1,-129,129,175*,2.9,35,0.6,215*,137*,126*
CCCCOc1ccc(C(=O)Nc2ccc(C)cc2[N+](=O)[O-])cc1,1,-1,105,1.6,-3,1,/,/,/
c1ccc2c(c1)oc1c(Nc3ccc4c(c3)OCCO4)ncnc12,-164,164*,180*,5*,28,0.7,260*,141*,114*
N/C(=N\OC(=O)CCC1CCCC1)c1ccncc1,-23,23,109,1.2,30,0.7,/,/,/
O=C(Nc1cnc2ccccc2c1)c1ccco1,-157,157*,152*,6.2*,23,0.8,183*,105,90
CC1CCC(=NNc2ccc(C(F)(F)F)cc2[N+](=O)[O-])CC1 (stereo not given),10,-10,86,1.3,-3,1,/,/,/
COc1ccc(C2CC(c3ccc4ccccc4c3)=NN2C(=O)COC(=O)C2CCC(=O)N2)cc1 (stereo not given),-258,258*,183*,1.6,-2,1,247*,148*,129*
COc1ccc(C(=O)Nc2ccc(-c3ccc(C)o3)cc2)cc1S(=O)(=O)N1CCOCC1,14,-14,100,1.3,-8,1.1,/,/,/
CC(=O)C1=C(C)NC(=O)NC1c1ccc(Cl)cc1 (stereo not given),-2,2,102,1.1,-7,1.1,/,/,/
c1ccc(Cc2ccc(OCCn3cncn3)cc2)cc1,-1,1,105,0.85,-8,1.1,/,/,/
CCn1c(C)nc2cc(C(=O)OC(C(F)(F)C(F)F)C(F)(F)C(F)F)ccc21,2,-2,182*,0.9,2,1,182*,120,115*
